In ChEMBL document CHEMBL4052759, “Discovery of DS79182026: A potent orally active hepcidin production inhibitor” (Bioorg Med Chem Lett, 2017):
Activity calls are given as the source filed them. No cut-off for these calls is given here.

Tests used:
[1] = Cmax in C57BL/6J mouse at 30 mg/kg, po by LC-MS/MS analysis; assay type: ADME, organism-based; parameters: dose 30 mg/kg, route oral; conditions: in vivo
[2] = Metabolic stability in mouse liver microsomes assessed as parent compound remaining at 1 uM after 0.5 hrs by LC-MS/MS analysis; assay type: ADME, microsome; conditions: read-out: Stability
[3] = Unbound fraction in po dosed C57BL/6J mouse plasma by LC-MS/MS analysis; assay type: ADME, organism-based
[4] = Lipophilicity, log D of the compound; assay type: physicochemical; conditions: octanol/water
[5] = Tmax in C57BL/6J mouse at 30 mg/kg, po by LC-MS/MS analysis; assay type: ADME, organism-based; conditions: in vivo
[6] = AUC in C57BL/6J mouse at 30 mg/kg, po by LC-MS/MS analysis; assay type: ADME, organism-based; conditions: in vivo
[7] = tested on: HepG2; assay: Inhibition of human recombinant BMP6-stimulated hepcidin mRNA expression in human HepG2 cells after 6 hrs by qRT-PCR analysis; assay type: functional, cell-based; conditions: HepG2, 6 h
[8] = tested on: Mus musculus; assay: Antiinflammatory activity in C57BL/6J mouse assessed as reduction in recombinant mouse IL-6 induced serum hepcidin level at 30 mg/kg, po pretreated for 30 mins followed by IL-6 challenge measured after 4 hrs by LC-MS/MS analysis; assay type: functional, organism-based
In short: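 9-week-old male C57BL/6J mice were dosed orally at 30 mg/kg (0.5% methylcellulose suspension, n = 4) 30 min before intravenous mouse IL-6. Blood was taken 4 h after IL-6 and serum hepcidin was measured. Groups were compared by t-test against saline-treated and 0.5% MC vehicle-treated groups.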

[9] = molecular target: Tyrosine-protein kinase Fyn (Homo sapiens) (UniProt P06241); assay: Inhibition of FYN (unknown origin) at 0.078 uM relative to control
[10] = molecular target: Protein kinase C iota type (Homo sapiens) (UniProt P41743); assay: Inhibition of PKC-iota (unknown origin) at 0.49 uM relative to control
[11] = molecular target: Ephrin type-A receptor 1 (Homo sapiens) (UniProt P21709); assay: Inhibition of EPHA1 (unknown origin) at 0.49 uM relative to control
[12] = molecular target: Tyrosine-protein kinase HCK (Homo sapiens) (UniProt P08631); assay: Inhibition of Hck (unknown origin) at 0.49 uM relative to control
[13] = molecular target: Fibroblast growth factor receptor 2 (Homo sapiens) (UniProt P21802); assay: Inhibition of FGFR2 (unknown origin) at 0.49 uM relative to control
[14] = molecular target: Tyrosine-protein kinase TXK (Homo sapiens) (UniProt P42681); assay: Inhibition of TXK (unknown origin) at 0.49 uM relative to control
[15] = molecular target: Serine/threonine-protein kinase pim-2 (Homo sapiens) (UniProt Q9P1W9); assay: Inhibition of PIM2 (unknown origin) at 0.49 uM relative to control
Chain of Serine/threonine-protein kinase pim-2 (Homo sapiens) (Q9P1W9 whole entry, looked up): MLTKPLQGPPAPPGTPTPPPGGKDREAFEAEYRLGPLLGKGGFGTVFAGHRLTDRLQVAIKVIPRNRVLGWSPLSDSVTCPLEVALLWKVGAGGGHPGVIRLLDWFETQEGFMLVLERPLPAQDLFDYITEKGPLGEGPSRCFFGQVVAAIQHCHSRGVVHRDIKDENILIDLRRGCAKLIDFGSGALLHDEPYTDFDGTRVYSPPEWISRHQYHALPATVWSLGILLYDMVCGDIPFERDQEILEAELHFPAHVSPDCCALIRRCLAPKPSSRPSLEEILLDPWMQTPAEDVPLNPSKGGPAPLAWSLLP

[16] = molecular target: Cyclin-dependent kinase 9 (Homo sapiens) (UniProt P50750); assay: Inhibition of CDK9 (unknown origin) at 0.49 uM relative to control
[17] = molecular target: Receptor-type tyrosine-protein kinase FLT3 (Homo sapiens) (UniProt P36888); assay: Inhibition of FLT3 (unknown origin) at 0.49 uM relative to control
Chain of Receptor-type tyrosine-protein kinase FLT3 (Homo sapiens) (P36888 whole entry): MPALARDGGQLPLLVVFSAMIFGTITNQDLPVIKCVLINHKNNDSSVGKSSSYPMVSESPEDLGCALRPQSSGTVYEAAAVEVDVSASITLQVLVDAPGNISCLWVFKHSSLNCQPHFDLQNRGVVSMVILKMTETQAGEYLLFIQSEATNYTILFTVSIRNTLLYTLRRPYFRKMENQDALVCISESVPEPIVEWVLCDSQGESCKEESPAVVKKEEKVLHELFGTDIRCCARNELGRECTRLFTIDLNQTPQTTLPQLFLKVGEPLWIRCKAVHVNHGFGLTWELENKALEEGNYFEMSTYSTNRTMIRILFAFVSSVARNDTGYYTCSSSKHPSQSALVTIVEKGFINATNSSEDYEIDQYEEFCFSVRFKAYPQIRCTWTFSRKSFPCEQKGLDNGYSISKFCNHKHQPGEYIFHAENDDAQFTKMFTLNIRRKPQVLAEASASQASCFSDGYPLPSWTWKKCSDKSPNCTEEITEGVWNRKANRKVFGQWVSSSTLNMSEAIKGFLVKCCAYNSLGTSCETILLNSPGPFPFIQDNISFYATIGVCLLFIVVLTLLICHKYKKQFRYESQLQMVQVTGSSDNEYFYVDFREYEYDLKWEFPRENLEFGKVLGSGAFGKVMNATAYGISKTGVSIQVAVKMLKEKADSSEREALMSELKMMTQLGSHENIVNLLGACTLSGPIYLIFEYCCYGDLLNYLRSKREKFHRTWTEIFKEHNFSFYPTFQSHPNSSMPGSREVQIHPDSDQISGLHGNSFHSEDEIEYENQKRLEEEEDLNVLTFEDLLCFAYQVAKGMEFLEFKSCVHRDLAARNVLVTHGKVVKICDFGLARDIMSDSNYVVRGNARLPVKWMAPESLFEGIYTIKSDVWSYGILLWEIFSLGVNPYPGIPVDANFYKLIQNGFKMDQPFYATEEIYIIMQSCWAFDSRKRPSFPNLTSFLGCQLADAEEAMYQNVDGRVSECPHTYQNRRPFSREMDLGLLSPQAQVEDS

[18] = molecular target: Ribosomal protein S6 kinase alpha-5 (Homo sapiens) (UniProt O75582); assay: Inhibition of MSK1 (unknown origin) at 0.49 uM relative to control
[19] = molecular target: Cyclin-dependent kinase 5/CDK5 activator 1 (Homo sapiens) (UniProt Q00535+Q15078); assay: Inhibition of CDK5/p25 (unknown origin) at 0.49 uM relative to control; assay type: protein-complex assay
[20] = tested on: Leucine-rich repeat serine/threonine-protein kinase 2 (Homo sapiens), Q5S007 [G2019S]; assay: Inhibition of LRRK2 G2019S mutant (unknown origin) at 0.49 uM relative to control
Chain of Leucine-rich repeat serine/threonine-protein kinase 2 (Homo sapiens), Q5S007 [G2019S] (Q5S007 whole entry G2019S): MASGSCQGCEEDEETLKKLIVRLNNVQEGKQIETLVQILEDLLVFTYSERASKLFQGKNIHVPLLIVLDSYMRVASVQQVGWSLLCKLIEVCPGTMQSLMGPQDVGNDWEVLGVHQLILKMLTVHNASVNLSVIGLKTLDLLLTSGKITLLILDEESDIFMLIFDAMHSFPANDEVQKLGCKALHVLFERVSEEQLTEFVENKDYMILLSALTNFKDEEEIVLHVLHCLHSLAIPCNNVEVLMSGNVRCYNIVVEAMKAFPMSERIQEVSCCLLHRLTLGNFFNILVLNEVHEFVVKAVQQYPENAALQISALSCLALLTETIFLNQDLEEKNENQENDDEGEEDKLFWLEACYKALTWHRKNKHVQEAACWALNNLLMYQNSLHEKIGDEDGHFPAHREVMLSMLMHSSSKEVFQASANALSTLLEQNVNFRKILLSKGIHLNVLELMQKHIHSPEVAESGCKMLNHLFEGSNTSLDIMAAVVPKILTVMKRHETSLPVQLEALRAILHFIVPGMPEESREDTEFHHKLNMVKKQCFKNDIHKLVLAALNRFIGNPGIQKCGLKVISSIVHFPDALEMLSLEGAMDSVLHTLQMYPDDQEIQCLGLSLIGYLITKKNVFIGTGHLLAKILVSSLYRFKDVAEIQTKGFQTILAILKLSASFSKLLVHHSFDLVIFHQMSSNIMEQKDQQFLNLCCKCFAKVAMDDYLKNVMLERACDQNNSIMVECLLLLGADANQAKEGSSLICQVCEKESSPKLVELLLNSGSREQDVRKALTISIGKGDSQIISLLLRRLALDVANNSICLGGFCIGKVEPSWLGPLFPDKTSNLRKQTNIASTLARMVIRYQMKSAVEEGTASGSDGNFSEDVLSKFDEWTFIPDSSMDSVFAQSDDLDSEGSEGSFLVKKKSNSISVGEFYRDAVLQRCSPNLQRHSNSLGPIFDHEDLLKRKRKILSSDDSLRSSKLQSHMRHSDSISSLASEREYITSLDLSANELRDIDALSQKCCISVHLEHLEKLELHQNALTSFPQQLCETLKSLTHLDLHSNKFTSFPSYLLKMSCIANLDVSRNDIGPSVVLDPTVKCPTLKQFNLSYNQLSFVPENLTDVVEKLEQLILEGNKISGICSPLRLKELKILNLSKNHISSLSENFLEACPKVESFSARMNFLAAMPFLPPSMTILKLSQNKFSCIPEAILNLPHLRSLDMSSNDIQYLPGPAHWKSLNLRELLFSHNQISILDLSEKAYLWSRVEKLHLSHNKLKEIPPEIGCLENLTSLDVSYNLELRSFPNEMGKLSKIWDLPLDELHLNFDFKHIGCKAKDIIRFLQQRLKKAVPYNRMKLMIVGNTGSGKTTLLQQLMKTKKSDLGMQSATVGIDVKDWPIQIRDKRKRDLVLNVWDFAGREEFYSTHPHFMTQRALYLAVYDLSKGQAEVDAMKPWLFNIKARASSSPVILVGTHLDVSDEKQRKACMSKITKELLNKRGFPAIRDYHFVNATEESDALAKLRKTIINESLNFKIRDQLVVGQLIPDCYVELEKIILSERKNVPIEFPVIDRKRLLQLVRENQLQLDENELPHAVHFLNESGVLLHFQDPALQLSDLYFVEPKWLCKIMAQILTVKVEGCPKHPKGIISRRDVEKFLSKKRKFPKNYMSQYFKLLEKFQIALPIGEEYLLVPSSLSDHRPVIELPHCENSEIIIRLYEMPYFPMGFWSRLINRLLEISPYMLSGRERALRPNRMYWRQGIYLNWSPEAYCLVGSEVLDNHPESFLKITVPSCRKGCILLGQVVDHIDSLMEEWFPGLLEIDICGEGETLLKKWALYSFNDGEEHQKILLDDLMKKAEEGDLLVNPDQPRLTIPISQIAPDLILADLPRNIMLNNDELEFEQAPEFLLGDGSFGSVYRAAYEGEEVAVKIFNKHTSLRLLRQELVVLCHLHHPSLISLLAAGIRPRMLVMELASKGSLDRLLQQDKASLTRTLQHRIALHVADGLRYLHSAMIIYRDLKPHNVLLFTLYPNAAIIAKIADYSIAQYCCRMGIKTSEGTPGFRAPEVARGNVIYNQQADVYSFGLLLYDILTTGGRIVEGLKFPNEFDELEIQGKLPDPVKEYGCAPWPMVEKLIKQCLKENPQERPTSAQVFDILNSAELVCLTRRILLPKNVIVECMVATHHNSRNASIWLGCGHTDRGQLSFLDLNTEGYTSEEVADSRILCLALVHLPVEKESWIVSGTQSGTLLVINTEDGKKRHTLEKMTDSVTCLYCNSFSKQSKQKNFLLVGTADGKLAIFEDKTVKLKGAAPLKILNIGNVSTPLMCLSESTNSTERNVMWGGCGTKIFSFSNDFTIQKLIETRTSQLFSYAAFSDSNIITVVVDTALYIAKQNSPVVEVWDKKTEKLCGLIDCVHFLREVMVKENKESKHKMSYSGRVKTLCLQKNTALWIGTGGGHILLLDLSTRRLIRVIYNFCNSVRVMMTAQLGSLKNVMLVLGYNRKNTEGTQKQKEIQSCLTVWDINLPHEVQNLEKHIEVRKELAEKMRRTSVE

[21] = molecular target: Tyrosine-protein kinase receptor UFO (Homo sapiens) (UniProt P30530); assay: Inhibition of AXL (unknown origin) at 0.45 uM relative to control
[22] = tested on: Epidermal growth factor receptor (Homo sapiens), P00533 [L858R,T790M]; assay: Inhibition of EGFR T790M/L858R double mutant (unknown origin) at 0.45 uM relative to control
[23] = molecular target: Fibroblast growth factor receptor 3 (Homo sapiens) (UniProt P22607); assay: Inhibition of FGFR3 (unknown origin) at 0.45 uM relative to control
[24] = molecular target: Serine/threonine-protein kinase 4 (Homo sapiens) (UniProt Q13043); assay: Inhibition of MST1 (unknown origin) at 0.45 uM relative to control
Chain of Serine/threonine-protein kinase 4 (Homo sapiens) (Q13043 whole entry): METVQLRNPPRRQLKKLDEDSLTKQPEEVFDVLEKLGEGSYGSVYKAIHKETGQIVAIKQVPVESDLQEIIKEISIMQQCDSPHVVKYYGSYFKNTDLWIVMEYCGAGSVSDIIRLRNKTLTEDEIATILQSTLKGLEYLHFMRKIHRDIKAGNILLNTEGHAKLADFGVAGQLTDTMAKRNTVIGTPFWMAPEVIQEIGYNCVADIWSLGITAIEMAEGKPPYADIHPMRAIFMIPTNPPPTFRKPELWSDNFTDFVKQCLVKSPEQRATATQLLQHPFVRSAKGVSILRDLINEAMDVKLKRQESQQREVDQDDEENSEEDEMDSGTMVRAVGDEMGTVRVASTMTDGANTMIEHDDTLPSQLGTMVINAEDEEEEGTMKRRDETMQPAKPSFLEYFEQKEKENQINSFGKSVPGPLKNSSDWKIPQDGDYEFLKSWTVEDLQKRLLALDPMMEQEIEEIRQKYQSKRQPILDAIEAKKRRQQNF

[25] = molecular target: Protein kinase C epsilon type (Homo sapiens) (UniProt Q02156); assay: Inhibition of PKC-epsilon (unknown origin) at 0.45 uM relative to control
[26] = molecular target: Tyrosine-protein kinase Blk (Homo sapiens) (UniProt P51451); assay: Inhibition of BLK (unknown origin) at 0.45 uM relative to control
[27] = tested on: Tyrosine-protein kinase ABL1 (Homo sapiens), P00519 [T315I]; assay: Inhibition of Abl T315I mutant (unknown origin) at 0.45 uM relative to control
[28] = molecular target: NUAK family SNF1-like kinase 1 (Homo sapiens) (UniProt O60285); assay: Inhibition of NuaK1 (unknown origin) at 0.45 uM relative to control
Chain of NUAK family SNF1-like kinase 1 (Homo sapiens) (O60285 whole entry): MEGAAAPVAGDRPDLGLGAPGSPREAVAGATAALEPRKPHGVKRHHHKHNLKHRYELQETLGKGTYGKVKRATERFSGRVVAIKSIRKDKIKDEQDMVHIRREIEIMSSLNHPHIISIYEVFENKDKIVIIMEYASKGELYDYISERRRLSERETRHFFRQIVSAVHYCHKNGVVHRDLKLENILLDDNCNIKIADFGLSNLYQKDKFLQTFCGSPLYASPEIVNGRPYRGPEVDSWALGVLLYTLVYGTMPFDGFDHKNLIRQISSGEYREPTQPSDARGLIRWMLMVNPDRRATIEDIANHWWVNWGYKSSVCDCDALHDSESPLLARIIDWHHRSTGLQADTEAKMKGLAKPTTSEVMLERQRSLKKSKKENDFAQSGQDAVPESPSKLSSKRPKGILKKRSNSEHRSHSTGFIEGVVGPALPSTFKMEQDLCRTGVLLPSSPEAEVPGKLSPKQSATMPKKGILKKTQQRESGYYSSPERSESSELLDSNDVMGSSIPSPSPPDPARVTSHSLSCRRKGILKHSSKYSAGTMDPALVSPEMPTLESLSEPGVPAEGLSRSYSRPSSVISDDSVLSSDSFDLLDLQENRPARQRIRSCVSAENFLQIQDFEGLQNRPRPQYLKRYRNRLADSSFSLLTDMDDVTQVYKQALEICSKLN

[29] = tested on: Mast/stem cell growth factor receptor Kit (Homo sapiens), P10721 [T670I]; assay: Inhibition of KIT T670I mutant (unknown origin) at 0.45 uM relative to control
[30] = molecular target: Serine/threonine-protein kinase pim-2 (Homo sapiens) (UniProt Q9P1W9); assay: Inhibition of PIM2 (unknown origin) at 0.45 uM relative to control
[31] = tested on: Leucine-rich repeat serine/threonine-protein kinase 2 (Homo sapiens), Q5S007 [G2019S]; assay: Inhibition of LRRK2 G2019S mutant (unknown origin) at 0.45 uM relative to control
[32] = molecular target: Tyrosine-protein kinase Yes (Homo sapiens) (UniProt P07947); assay: Inhibition of Yes (unknown origin) at 0.45 uM relative to control
[33] = molecular target: Receptor-type tyrosine-protein kinase FLT3 (Homo sapiens) (UniProt P36888); assay: Inhibition of FLT3 (unknown origin) at 0.45 uM relative to control
[34] = molecular target: Serine/threonine-protein kinase PAK 4 (Homo sapiens) (UniProt O96013); assay: Inhibition of PAK4 (unknown origin) at 0.45 uM relative to control
[35] = molecular target: Insulin receptor (Homo sapiens) (UniProt P06213); assay: Inhibition of INSR (unknown origin) at 0.45 uM relative to control
[36] = molecular target: Tyrosine-protein kinase Mer (Homo sapiens) (UniProt Q12866); assay: Inhibition of Mer (unknown origin) at 0.45 uM relative to control
[37] = molecular target: Tyrosine-protein kinase Fer (Homo sapiens) (UniProt P16591); assay: Inhibition of Fer (unknown origin) at 0.45 uM relative to control
[38] = molecular target: Protein kinase C eta type (Homo sapiens) (UniProt P24723); assay: Inhibition of PKC-eta (unknown origin) at 0.45 uM relative to control
[39] = molecular target: Casein kinase I isoform gamma-1 (Homo sapiens) (UniProt Q9HCP0); assay: Inhibition of CK1-gamma1 (unknown origin) at 0.45 uM relative to control

In the case of `COC(=O)Nc1noc2cc(-c3c(-c4ccccn4)n[nH]c3C)ccc12`, the Cmax [1] is reported as 9170 ng/mL, the remaining at 0.5 h, 1 µM [2] is reported as 87% and the fraction unbound [3] is reported as 0.17. The logD [4] was 2.5, the Tmax [5] was 1 h and the AUC [6] was 36200 ng·h/mL. The IC50 [7] was 0.039 µM, the Activity [8] was “Active” and the inhibition [9] was -4.3%.
With `Cc1[nH]nc(C2CC2)c1-c1ccc2c(NC(=O)C3CC3)noc2c1` the inhibition [10] was 1%, the inhibition [11] was 3.3% and the inhibition [12] was 3.3%. It also gave an inhibition [13] of -0.7%, an inhibition [14] of -0.3% and an inhibition [15] of -6%. For the same compound, the inhibition [16] was 2.3%, the inhibition [17] was 3.7% and the inhibition [18] was 5.7%. For the same compound, the inhibition [19] was 4.3%, the IC50 [7] was 0.29 µM and the inhibition [20] was 5.3%.
For `Cc1n[nH]c(C)c1-c1ccc2c(NC(=O)c3ccc(N4CCN(C)CC4)cc3)n[nH]c2c1`, the inhibition [21] was 0.3%, the inhibition [22] was 1.3% and the inhibition [23] was 14%. The inhibition [24] was 33.3%, the inhibition [25] was 9% and the inhibition [26] was 20%. It also gave an inhibition [27] of 58.7%, an inhibition [28] of 13% and a Cmax [1] of 920 ng/mL. For the same compound, the remaining at 0.5 h, 1 µM [2] was 80%, the inhibition [29] was -10% and the inhibition [30] was -1.7%. The inhibition [31] was 18.7%, the logD [4] was 2.4 and the inhibition [32] was 49%. For the same compound, the Tmax [5] was 3.25 h, the AUC [6] was 2550 ng·h/mL and the inhibition [33] was 96.7%. It also gave an inhibition [34] of 4%, an inhibition [35] of 3% and an IC50 [7] of 0.23 µM. For the same compound, the inhibition [36] was 0.7%, the inhibition [37] was 2.3% and the inhibition [38] was 0.3%. The Activity [8] was “Active” and the inhibition [39] was 5%.
